This note sets out measurements from ChEMBL document CHEMBL4390684, “The synthesis of 4,6-diaryl-2-pyridones and their bioactivation in CYP1 expressing breast cancer cells” (Bioorg Med Chem Lett, 2019).

In data set [1] the test system is MCF7. Nature of the data set: Antiproliferative activity against ER positive human MCF7 cells expressing low level of CYP assessed as reduction in cell viability measured after 96 hrs by MTT assay. In kind it is functional, cell-based. Conditions: MCF7, 96 h. The essentials:
(§1)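 Antiproliferative IC50 values were determined in MCF-7, MDA-MB-468, TCDD-treated MCF-7 (high CYP1A1 expression) and non-tumour MCF-10A breast cells. Each value is the mean of two independent experiments run in quadruplicate.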

The target in data set [2] is T1, Cytochrome P450 1B1 (Homo sapiens, UniProt Q16678).
T1 sequence (Q16678 whole entry): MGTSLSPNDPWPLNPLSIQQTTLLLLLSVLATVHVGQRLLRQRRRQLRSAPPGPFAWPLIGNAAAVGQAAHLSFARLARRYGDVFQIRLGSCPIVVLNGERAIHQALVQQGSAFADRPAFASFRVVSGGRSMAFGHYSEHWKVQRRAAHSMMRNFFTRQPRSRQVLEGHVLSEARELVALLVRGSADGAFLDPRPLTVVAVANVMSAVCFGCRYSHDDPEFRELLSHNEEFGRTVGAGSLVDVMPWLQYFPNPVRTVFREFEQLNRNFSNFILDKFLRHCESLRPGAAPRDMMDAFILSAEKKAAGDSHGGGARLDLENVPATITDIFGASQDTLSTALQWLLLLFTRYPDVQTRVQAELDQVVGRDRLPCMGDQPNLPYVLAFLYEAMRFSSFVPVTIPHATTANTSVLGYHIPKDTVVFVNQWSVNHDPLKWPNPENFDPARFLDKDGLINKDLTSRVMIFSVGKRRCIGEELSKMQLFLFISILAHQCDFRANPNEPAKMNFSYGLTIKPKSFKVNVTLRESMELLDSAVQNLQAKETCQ
Nature of the data set: Drug metabolism in supersomes expressing human CYP1B1 and coexpressing NADPH reductase assessed as CYP1B1-mediated drug metabolism by measuring retention time at 10 uM in the presence of NADPH measured at 5 mins interval for 25 mins by reverse phase HPLC method. Conditions: recombinant enzyme. It counts as ADME. The essentials: (§2)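 Substrate was incubated with insect-cell Supersomes expressing human CYP1A1 or CYP1B1 plus NADPH reductase, at 20 pmol/mL CYP. Controls used non-CYP Supersomes, or omitted the compound, NADPH or active enzyme. Duplicate samples were taken every 5 min and quenched with ice-cold acetonitrile. After centrifugation, the supernatant was analysed by reverse-phase HPLC for parent depletion (half-life) and metabolite peaks.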

For data set [3], the system named is MCF7. Nature of the data set: Antiproliferative activity against […]-induced ER positive human MCF7 cells expressing CYP1A1 assessed as reduction in cell viability after 96 hrs by MTT assay. The following applies: MCF7, 96 h. It counts as functional, cell-based. The essentials:
as §1

Data set [4] can be described thus: Selectivity index, ratio of IC50 for human MCF10A cells to IC50 for human MDA-MB-468 cells expressing CYP1A1 and CYP1B1. In kind it is toxicity. Conditions: read-out: Ratio IC50.
Data set [5] has as its system MDA-MB-468. Nature of the data set: Antiproliferative activity against ER negative human MDA-MB-468 cells expressing CYP1A1 and CYP1B1 assessed as reduction in cell viability measured after 96 hrs by MTT assay. The following applies: MDA-MB-468, 96 h. In kind it is functional, cell-based. The essentials: as §1
The target of data set [6] is T2, Cytochrome P450 1A1 (Homo sapiens, UniProt P04798).
T2 sequence (P04798 whole entry): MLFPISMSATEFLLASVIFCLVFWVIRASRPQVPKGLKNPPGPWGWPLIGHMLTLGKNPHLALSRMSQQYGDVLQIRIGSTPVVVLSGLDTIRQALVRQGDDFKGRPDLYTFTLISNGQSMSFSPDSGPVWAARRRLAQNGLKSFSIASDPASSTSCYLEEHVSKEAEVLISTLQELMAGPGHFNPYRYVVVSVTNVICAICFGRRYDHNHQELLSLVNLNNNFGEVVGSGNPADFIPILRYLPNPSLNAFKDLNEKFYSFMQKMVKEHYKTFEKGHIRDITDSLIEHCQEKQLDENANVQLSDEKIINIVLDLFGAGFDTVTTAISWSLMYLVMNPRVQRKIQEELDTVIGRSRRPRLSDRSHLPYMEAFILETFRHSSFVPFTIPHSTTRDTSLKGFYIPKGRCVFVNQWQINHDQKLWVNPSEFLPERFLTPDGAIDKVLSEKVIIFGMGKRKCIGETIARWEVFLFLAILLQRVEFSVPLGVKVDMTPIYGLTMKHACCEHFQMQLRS
Briefly: Drug metabolism in supersomes expressing human CYP1A1 and coexpressing NADPH reductase assessed as CYP1A1-mediated drug metabolism by measuring retention time at 10 uM in the presence of NADPH measured at 5 mins interval for 25 mins by reverse phase HPLC method. In kind it is ADME. Conditions: recombinant enzyme. The essentials:
as §2

Data set [7] concerns MCF7. Briefly: Activation factor, ratio of antiproliferative IC50 of ER positive human MCF7 cells expressing low level of CYP to antiproliferative IC50 of […]-induced ER positive human MCF7 cells expressing CYP1A1. It counts as functional.
The test system of data set [8] is MCF-10A. Briefly: Cytotoxicity against human MCF10A cells assessed as reduction in cell viability after 96 hrs by MTT assay. It counts as cell-based. The essentials:
as §1

Data set [9] relates to MCF7. Briefly: Antiproliferative activity against ER positive human MCF7 cells expressing low level of CYP assessed as reduction in cell viability in presence of CYP 1 inhibitor alpha-naphthoflavone at 1 uM measured after 96 hrs by MTT assay. In kind it is functional, cell-based. The following applies: MCF7, 96 h.
Data set [10] has as its target T3, CYP1B1 (Homo sapiens, UniProt Q16678).
T3 sequence (Q16678 whole entry): T1 sequence (Q16678 whole entry)
Nature of the data set: Drug metabolism in supersomes expressing human CYP1B1 and coexpressing NADPH reductase assessed as CYP1B1-mediated drug metabolism by measuring compound half life at 10 uM in the presence of NADPH measured at 5 mins interval for 25 mins by reverse phase HPLC analysis. It counts as ADME. The essentials: as §2

Data set [11] concerns MCF7. Briefly: Antiproliferative activity against […]-induced ER positive human MCF7 cells expressing CYP1A1 assessed as reduction in cell viability in presence of CYP 1 inhibitor alpha-naphthoflavone measured after 96 hrs by MTT assay. It counts as functional, cell-based. Conditions: MCF7, 96 h.
Data set [12] addresses T2, Cytochrome P450 1A1. Briefly: Drug metabolism in supersomes expressing human CYP1A1 and coexpressing NADPH reductase assessed as CYP1A1-mediated 4-(3,4-Dihydroxyphenyl)-6-(2,4-dimethoxyphenyl)-1H-pyridin-2-one formation at 10 uM in the presence of NADPH measured at 5 mins interval for 25 mins by reverse phase HPLC method. In kind it is ADME. Conditions: recombinant enzyme. The essentials: as §2

Data set [13] concerns MCF-10A. Briefly: Antiproliferative activity against human MCF10A cells assessed as reduction in cell viability in presence of CYP 1 inhibitor alpha-naphthoflavone at 1 uM measured after 96 hrs by MTT assay.
The target of data set [14] is T1, Cytochrome P450 1B1. Briefly: Drug metabolism in supersomes expressing human CYP1B1 and coexpressing NADPH reductase assessed as CYP1B1-mediated 4-(3,4-Dihydroxyphenyl)-6-(2,4-dimethoxyphenyl)-1H-pyridin-2-one formation at 10 uM in the presence of NADPH measured at 5 mins interval for 25 mins by reverse phase HPLC method. It counts as ADME. The following applies: recombinant enzyme. The essentials:
as §2

The target of data set [15] is T4, CYP1A1 (Homo sapiens, UniProt P04798).
T4 sequence (P04798 whole entry): T2 sequence (P04798 whole entry)
Nature of the data set: Drug metabolism in supersomes expressing human CYP1A1 and coexpressing NADPH reductase assessed as CYP1A1-mediated drug metabolism by measuring compound half life at 10 uM in the presence of NADPH measured at 5 mins interval for 25 mins by reverse phase HPLC analysis. In kind it is ADME. The essentials:
as §2

Data set [16] relates to MDA-MB-468. Briefly: Antiproliferative activity against ER negative human MDA-MB-468 cells expressing CYP1A1 and CYP1B1 assessed as reduction in cell viability in presence of CYP 1 inhibitor alpha-naphthoflavone at 1 uM measured after 96 hrs by MTT assay. In kind it is functional, cell-based. The following applies: MDA-MB-468, 96 h.
Data set [17] concerns the target T1, Cytochrome P450 1B1. Briefly: Drug metabolism in supersomes expressing human CYP1B1 and coexpressing NADPH reductase assessed as CYP1B1-mediated second metabolite retention time at 10 uM in the presence of NADPH measured at 5 mins interval for 25 mins by reverse phase HPLC method. In kind it is ADME. Conditions: recombinant enzyme. The essentials: as §2

`COc1ccc(-c2cc(-c3ccc(O)c(O)c3)cc(=O)[nH]2)c(OC)c1`: the half-inhibitory concentration (IC50) is 1500 nM in data set [1], 700 nM in [3], 500 nM in [5] and 1500 nM in data set [8]. Besides, the Retention_time in [2] and in data set [6] was 10.48 min each time. Moreover, in [4], the selectivity ratio was determined as 3. In data set [7], the “Ratio IC50” value turned out to be 2.1.
On to `COc1ccc(-c2cc(-c3ccc4c(c3)OCO4)cc(=O)[nH]2)c(OC)c1`, for which the half-inhibitory concentration (IC50) in [9] is 12000 nM; in [1] it was 9000 nM; in data set [11] it was 9000 nM; in data set [3] it was 1800 nM; in [13], greater than 100000 nM; in [5], 40 nM. Also, the IC50 was greater than 100000 nM in data set [16] and 40000 nM in data set [8]. Moreover, the values for the half-life at 10 µM in [10] and in data set [15] were 30.1 min and 12.9 min, respectively. The Drug metabolism entry in data set [12] and in data set [14] was “Metabolite_Detected” throughout. Besides, the selectivity ratio in [4] is 1000. The Retention_time in data set [17] came to 9.22 min. In addition, the “Ratio IC50” value in data set [7] was 5.
